The subject of the assay is L5178Y. Description: Compound was tested in vitro for concentration required to decrease 50% growth rate of murine leukemia L5178Y/R cell culture. In kind it is functional, Mus musculus. In short, it runs like this: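 Seeded at 4.0-6.0 × 10^4 cells/mL in duplicate. Drug added 1:10, at least eight concentrations, for 48 h of continuous exposure under 5% CO2. Cells counted by Coulter counter. ID50 is the concentration that halves the growth rate (doubles the generation time), read from the dose-response curve.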
`CC1(C)N=C(N)N=C(N)N1c1cccc(F)c1`: the “Log 1/C” value is recorded as 5.24. `CCCCCCCCCCCCCCOc1cccc(N2C(N)=NC(N)=NC2(C)C)c1`: the “Log 1/C” value is reported as 6.49. Take `COc1cccc(OCc2cccc(N3C(N)=NC(N)=NC3(C)C)c2)c1`: the “Log 1/C” value came to 5.36.

Turning to `CC1(C)N=C(N)N=C(N)N1c1cccc(COc2cccc(Cl)c2)c1`, the “Log 1/C” value is listed as 5.93.

Regarding `CC(=O)c1cccc(N2C(N)=NC(N)=NC2(C)C)c1`, the “Log 1/C” value is 4.56.

For the compound `CCCCCCCCCCCOc1cccc(N2C(N)=NC(N)=NC2(C)C)c1`, the “Log 1/C” value came to 6.38. With `CC1(C)N=C(N)N=C(N)N1c1cccc(OCCOc2cccc(C(F)(F)F)c2)c1`, the “Log 1/C” value is given as 5.85. Take `CC(=O)Nc1cccc(OCc2cccc(N3C(N)=NC(N)=NC3(C)C)c2)c1`: the “Log 1/C” value is on record as 4.95.

Turning to `CCCCCCCCCCCCCOc1cccc(N2C(N)=NC(N)=NC2(C)C)c1`, the “Log 1/C” value is on record as 6.52. Regarding `CC1(C)N=C(N)N=C(N)N1c1cccc(I)c1`, the “Log 1/C” value is 5.91. For `Cc1cccc(N2C(N)=NC(N)=NC2(C)C)c1`, the “Log 1/C” value was found to be 4.97.

For `CN(Cc1cnc2nc(N)nc(N)c2n1)c1ccc(C(=O)N[C@@H](CCC(=O)O)C(=O)O)cc1` [METHOTREXATE], the “Log 1/C” value amounted to 2.9.

As for `CC1(C)N=C(N)N=C(N)N1c1cccc(COc2ccccc2)c1`, the “Log 1/C” value worked out at 5.67. `CC1(C)N=C(N)N=C(N)N1c1cccc([N+](=O)[O-])c1`: the “Log 1/C” value was found to be 5.03. Consider `CC1(C)N=C(N)N=C(N)N1c1cccc(OCc2ccc(Cl)c(Cl)c2)c1`, for which the “Log 1/C” value was found to be 5.8. As for `CC(C)(C)c1cccc(N2C(N)=NC(N)=NC2(C)C)c1`, the “Log 1/C” value stood at 6.03.

Turning to `CCCCCCc1cccc(N2C(N)=NC(N)=NC2(C)C)c1`, the “Log 1/C” value is listed as 6.39. For the compound `CC1(C)N=C(N)N=C(N)N1c1cccc(C(O)c2ccccc2)c1` (configuration not stated), the “Log 1/C” value was 4.17. With `CC1(C)N=C(N)N=C(N)N1c1cccc(OCCCCOc2cccc(C(F)(F)F)c2)c1`, the “Log 1/C” value is 6.28. As to `CC1(C)N=C(N)N=C(N)N1c1cccc(OCCCCOc2ccccc2)c1`, the “Log 1/C” value was 5.3. On to `CCCCOc1cccc(N2C(N)=NC(N)=NC2(C)C)c1`, for which the “Log 1/C” value is listed as 5.95. In the case of `CC1(C)N=C(N)N=C(N)N1c1cccc(CSc2ccccc2)c1`, the “Log 1/C” value is reported as 6.2. As to `CCCCCCCCCCCCOc1cccc(N2C(N)=NC(N)=NC2(C)C)c1`, the “Log 1/C” value stood at 6.24. In the case of `CC(C)c1cccc(OCc2cccc(N3C(N)=NC(N)=NC3(C)C)c2)c1`, the “Log 1/C” value is 5.87. Regarding `CC1(C)N=C(N)N=C(N)N1c1cccc(COc2cccc(NC(N)=O)c2)c1`, the “Log 1/C” value was 4.74. Regarding `Cc1cccc(OCc2cccc(N3C(N)=NC(N)=NC3(C)C)c2)c1`, the “Log 1/C” value was 5.59.

Consider `CC1(C)N=C(N)N=C(N)N1c1cccc(CNc2cc(C(N)=O)cc(C(N)=O)c2)c1`, for which the “Log 1/C” value turned out to be 3.79.

On to `CCCCCCCCCOc1cccc(N2C(N)=NC(N)=NC2(C)C)c1`, for which the “Log 1/C” value came out at 6.57. The same measure for `CC1(C)N=C(N)N=C(N)N1c1cccc(Br)c1`: 5.9; for `CC1(C)N=C(N)N=C(N)N1c1cccc(COc2cccc(CO)c2)c1`: 4.77; for `CC1(C)N=C(N)N=C(N)N1c1cccc(COc2cccc(NC(=N)S)c2)c1`: 4.01. In the case of `CC1(C)N=C(N)N=C(N)N1c1cccc(OCc2ccccc2)c1`, the “Log 1/C” value is recorded as 5.19.

Consider `CC1(C)N=C(N)N=C(N)N1c1cccc(COc2cccc(C#N)c2)c1`, for which the “Log 1/C” value was determined as 5.25.

On to `CC1(C)N=C(N)N=C(N)N1c1cccc(OCCOc2ccccc2)c1`, for which the “Log 1/C” value is 5.02. The same measure for `CCc1cccc(OCc2cccc(N3C(N)=NC(N)=NC3(C)C)c2)c1`: 5.74. Regarding `CN(C)C(=O)c1cccc(COc2ccc(N3C(N)=NC(N)=NC3(C)C)cc2Cl)c1`, the “Log 1/C” value is reported as 5.4. For the compound `CC(C)(C)c1cccc(OCc2cccc(N3C(N)=NC(N)=NC3(C)C)c2)c1`, the “Log 1/C” value was 6.08.

The values above are taken from ChEMBL document CHEMBL1122007, “A comparison of the inhibition of growth of methotrexate-resistant and -sensitive leukemia cells in culture by triazines. Evidence for a new mechanism of cell resistance to methotrexate” (1982).
